In general, MIC refers to the lowest concentration found to suppress growth.

Among the data in ChEMBL document CHEMBL1134275, “New pyridoquinoline derivatives as potential inhibitors of the fluoroquinolone efflux pump in resistant Enterobacter aerogenes strains” (2001) are MIC values, retold here.

Common to all, as to format: functional
Test [1] has as its system Klebsiella aerogenes. The test can be described thus: Inhibitory activity against p9- (derivative of ATCC )13048 strain(Enterobacter aerogenes) in the presence of ciprofloxacin and fluoroquinolone at 16 ug/mL. The procedure, abridged:
(§1)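 Checkerboard microtitration MIC with fluoroquinolone plus test compound against E. aerogenes ATCC 13048 or its p9 derivative carrying plasmid-borne E. coli marA. Bacteria were grown in Luria-Bertani or Mueller-Hinton broth at 37 °C, with 15 µg/mL tetracycline for p9. Wells were inoculated at 10^5 cells/mL and growth was scored visually after 18 h at 37 °C. Values are means of two independent experiments.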

Test [2] has as its system Klebsiella aerogenes. The test can be described thus: Inhibitory activity against p9- (derivative of ATCC )13048 strain(Enterobacter aerogenes) in the presence of Norfloxacin and fluoroquinolone at 16 ug/mL. The method in brief: as §1
The test system of test [3] is Klebsiella aerogenes. Put plainly: Inhibitory activity against ATCC 13048 strain(Enterobacter aerogenes) in the presence of Norfloxacin and fluoroquinolone at 16 ug/mL. The method in brief: as §1
The test system of test [4] is Klebsiella aerogenes. The test can be described thus: Inhibitory activity against ATCC 13048 strain(Enterobacter aerogenes) in the presence of ciprofloxacin fluoroquinolone at 16 ug/mL. The method in brief: as §1
The subject of test [5] is Klebsiella aerogenes. The test can be described thus: Inhibitory activity against Enterobacter aerogenes-3 istrainn the presence of ciprofloxacin and fluoroquinolone at 128 ug/mL. The method in brief:
(§2)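 Compound ranged 8–128 µg/mL, combined with norfloxacin at 16–128 µg/mL or ciprofloxacin at 4–64 µg/mL (final). Cells were grown in LB or MH broth at 37 °C and wells inoculated at 10^5 cells/mL. After 18 h at 37 °C growth was read visually. Values are means of two independent experiments.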

Test [6] deals with Klebsiella aerogenes. Put plainly: Inhibitory activity against Enterobacter aerogenes-3 strain in the presence of Norfloxacin and fluoroquinolone at 128 ug/mL. The procedure, abridged:
as §2

In test [7] the test system is Klebsiella aerogenes. Put plainly: Inhibitory activity against Enterobacter aerogenes-3 strain in the presence of Norfloxacin and fluoroquinolone at 64 ug/mL. The method in brief:
as §2

Test [8] has as its system Klebsiella aerogenes. Put plainly: Inhibitory activity against ATCC 13048 strain(Enterobacter aerogenes) in the presence of ciprofloxacin fluoroquinolone at 32 ug/mL. The method in brief:
as §1

The subject of test [9] is Klebsiella aerogenes. The test can be described thus: Inhibitory activity against ATCC 13048 strain(Enterobacter aerogenes) in the presence of Norfloxacin and fluoroquinolone at 32 ug/mL. The procedure, abridged: as §1
The test system of test [10] is Klebsiella aerogenes. The test can be described thus: Inhibitory activity against Enterobacter aerogenes-3 istrainn the presence of ciprofloxacin and fluoroquinolone at 64 ug/mL. The procedure, abridged:
as §2

The subject of test [11] is Klebsiella aerogenes. Put plainly: Inhibitory activity against ATCC 13048 strain(Enterobacter aerogenes) in the presence of Norfloxacin and fluoroquinolone at a concentration of 16 ug/mL. The method in brief:
as §1

For test [12], the system named is Klebsiella aerogenes. The test can be described thus: Inhibitory activity against p9- (derivative of ATCC )13048 strain(Enterobacter aerogenes) in the presence of Norfloxacin and luoroquinolone at 16 ug/mL. The procedure, abridged:
as §1

Consider `CCN(CC)CCSc1cc(C)nc2c(C)c3nc(C)cc(SCCN(CC)CC)c3cc12`, for which the minimal inhibitory concentration (MIC) in the test with Klebsiella aerogenes [1] turned out to be 0.5 µg/mL; with Klebsiella aerogenes [2] it was 1 µg/mL; in the test with Klebsiella aerogenes [3], 0.05 µg/mL; with Klebsiella aerogenes [4], 0.025 µg/mL.

As for `Cc1cc(OCCN2CCCCC2)c2cc3c(OCCN4CCCCC4)cc(C)nc3c(C)c2n1`, the MIC with Klebsiella aerogenes [1] was found to be 0.25 µg/mL; with Klebsiella aerogenes [2], 1 µg/mL; in the test with Klebsiella aerogenes [5], 32 µg/mL; in the test with Klebsiella aerogenes [6] it was 128 µg/mL; with Klebsiella aerogenes [3], 0.1 µg/mL; in the test with Klebsiella aerogenes [4], 0.025 µg/mL.

Turning to `Cc1cc(SCCN(C)C)c2cc3c(SCCN(C)C)cc(C)nc3c(C)c2n1`, the MIC is 64 µg/mL with Klebsiella aerogenes [7]; 0.25 µg/mL in the test on Klebsiella aerogenes [1]; 0.1 µg/mL in the test on Klebsiella aerogenes [8]; 0.25 µg/mL in the test with Klebsiella aerogenes [2]; 4 µg/mL in the test with Klebsiella aerogenes [5]; 0.25 µg/mL with Klebsiella aerogenes [9]. Moreover, the MIC stood at 16 µg/mL with Klebsiella aerogenes [6], 0.05 µg/mL in the test with Klebsiella aerogenes [3], 0.025 µg/mL with Klebsiella aerogenes [4] and 8 µg/mL in the test on Klebsiella aerogenes [10].

As to `Cc1cc(OCCCN(C)C)c2cc3c(OCCCN(C)C)cc(C)nc3c(C)c2n1`, the MIC is 0.05 µg/mL in the test with Klebsiella aerogenes [1]; 1 µg/mL in the test on Klebsiella aerogenes [2]; 32 µg/mL with Klebsiella aerogenes [5]; 128 µg/mL in the test on Klebsiella aerogenes [6]; 0.05 µg/mL in the test on Klebsiella aerogenes [3]; 0.025 µg/mL in the test with Klebsiella aerogenes [4].

In the case of `O=C(O)c1cn(C2CC2)c2cc(N3CCNCC3)c(F)cc2c1=O` [CIPROFLOXACIN], the MIC is 32 µg/mL in the test on Klebsiella aerogenes [2], 0.025 µg/mL in the test on Klebsiella aerogenes [3] and 0.5 µg/mL in the test with Klebsiella aerogenes [4].

As to `Cc1cc(SCCn2cccc2)c2cc3c(SCCn4cccc4)cc(C)nc3c(C)c2n1`, the minimum inhibitory concentration (MIC) in the test with Klebsiella aerogenes [1] was 0.1 µg/mL; in the test with Klebsiella aerogenes [2], 0.5 µg/mL; with Klebsiella aerogenes [3], 0.025 µg/mL; with Klebsiella aerogenes [4], 0.025 µg/mL.

For the molecule `CCn1cc(C(=O)O)c(=O)c2cc(F)c(N3CCNCC3)cc21` [NORFLOXACIN], the MIC with Klebsiella aerogenes [2] amounted to 128 µg/mL; with Klebsiella aerogenes [3], 0.05 µg/mL.

On to `Cc1cc(OCCN(C)C)c2cc3c(OCCN(C)C)cc(C)nc3c(C)c2n1`, for which the minimal inhibitory concentration (MIC) in the test on Klebsiella aerogenes [1] worked out at 0.25 µg/mL; with Klebsiella aerogenes [2], 1 µg/mL; in the test on Klebsiella aerogenes [11], 0.1 µg/mL; with Klebsiella aerogenes [4], 0.025 µg/mL.

Turning to `Cc1cc(SCCN2CCCCC2)c2cc3c(SCCN4CCCCC4)cc(C)nc3c(C)c2n1`, the MIC in the test with Klebsiella aerogenes [1] was found to be 0.5 µg/mL; in the test with Klebsiella aerogenes [2] it was 2 µg/mL; in the test on Klebsiella aerogenes [3], 0.05 µg/mL; with Klebsiella aerogenes [4] it was 0.025 µg/mL.

Consider `Cc1cc(OCCN(C(C)C)C(C)C)c2cc3c(OCCN(C(C)C)C(C)C)cc(C)nc3c(C)c2n1`, for which the minimum inhibitory concentration (MIC) in the test with Klebsiella aerogenes [1] is 0.5 µg/mL; in the test on Klebsiella aerogenes [12] it was 2 µg/mL; in the test with Klebsiella aerogenes [3] it was 0.05 µg/mL; in the test on Klebsiella aerogenes [4], 0.05 µg/mL.

As to `Cc1cc(OCCN2CCOCC2)c2cc3c(OCCN4CCOCC4)cc(C)nc3c(C)c2n1`, the MIC in the test on Klebsiella aerogenes [1] came to 0.5 µg/mL; in the test with Klebsiella aerogenes [2] it was 2 µg/mL; in the test with Klebsiella aerogenes [3], 0.05 µg/mL; in the test with Klebsiella aerogenes [4], 0.025 µg/mL.
